This is an account of results in ChEMBL document CHEMBL5260822, “Structure-based design and synthesis of 2,4-diaminopyrimidines as EGFR L858R/T790M selective inhibitors for NSCLC” (Eur J Med Chem, 2017).

What is called IC50 is the concentration that inhibits the measured activity by half. The half-life is the time needed for the level to fall by half in the phase considered. High values mean slow decline, low ones rapid decline. One may read the residual activity as the activity still measured, relative to the control. Lower therefore signals little activity left.

Active and inactive are the calls of the source.

Data set [1] has as its target Epidermal growth factor receptor (Homo sapiens, UniProt P00533). In words: Inhibition of EGFR phosphorylation in EGF-stimulated human A-431 cells harboring wild type EGFR at 100 nM and measured after 2 hrs by Western blot analysis. Format: cell-based. In short, it runs like this: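 Cells treated with compound for 2 h, then stimulated with EGF for 15 min and lysed. Lysates cleared at 12,000 × g (10 min, 4 °C), protein measured by Bradford assay, and equal amounts run on 8% SDS-PAGE and blotted to nitrocellulose. Probed for p-EGFR (Y1068), EGFR, p-ERK (T202/Y204), ERK, with tubulin or GAPDH as loading controls.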
For orientation: A western blot detects proteins with antibodies after separation by electrophoresis.

The next data set relates to A-431. In words: Antiproliferative activity against human A-431 cells harboring wild type EGFR assessed as inhibition of cell proliferation incubated for 72 hrs by sulforhodamine B colorimetric assay. Format: functional, cell-based. The following applies: A-431, 72 h. In general terms: Sulforhodamine B stains cellular protein and so reports cell mass.
Data set [2] in a line: Toxicity in BALB/c nude mouse xenografted with human NCI-H1975 cells harboring EGFR L858R/T790M mutant assessed as morphological changes in kidney at 15 to 30 mg/kg, po for 18 days by hematoxylin and eosin staining based microscopic analysis. The following applies: in vivo, 432 h, dose 15-30 mg/kg, time 18 day. It is filed as organism-based. Put shortly: (§1)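 H1975 subcutaneous xenografts were grown in female BALB/cA nu/nu mice (n = 6 per group), dosed at 15 or 30 mg/kg/day for 18 days or with vehicle. At the end the mice were sacrificed. Heart, kidney and liver were harvested, processed and stained with hematoxylin and eosin for routine histological examination.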
(In xenograft studies the graft and the host belong to different species.)

The nature of data set [3]: Toxicity in BALB/c nude mouse xenografted with human NCI-H1975 cells harboring EGFR L858R/T790M mutant assessed as morphological changes in liver at 15 to 30 mg/kg, po for 18 days by hematoxylin and eosin staining based microscopic analysis. The settings on record: in vivo, 432 h, dose 15-30 mg/kg, time 18 day. Format: organism-based. In short, it runs like this:
as §1

For data set [4], the system named is Epidermal growth factor receptor (Homo sapiens), P00533 [L858R,T790M]. In words: In vivo inhibition of EGFR in BALB/c nude mouse xenografted with human NCI-H1975 cells harboring EGFR L858R/T790M mutant assessed as decrease in phosphorylated-EGFR level at 15 to 30 mg/kg, po for 18 days by western blot analysis. It is filed as functional, organism-based. The following applies: dose 15-30 mg/kg, time 18.0 day.
Epidermal growth factor receptor (Homo sapiens), P00533 [L858R,T790M], sequence (P00533 whole entry T790M/L858R, looked up): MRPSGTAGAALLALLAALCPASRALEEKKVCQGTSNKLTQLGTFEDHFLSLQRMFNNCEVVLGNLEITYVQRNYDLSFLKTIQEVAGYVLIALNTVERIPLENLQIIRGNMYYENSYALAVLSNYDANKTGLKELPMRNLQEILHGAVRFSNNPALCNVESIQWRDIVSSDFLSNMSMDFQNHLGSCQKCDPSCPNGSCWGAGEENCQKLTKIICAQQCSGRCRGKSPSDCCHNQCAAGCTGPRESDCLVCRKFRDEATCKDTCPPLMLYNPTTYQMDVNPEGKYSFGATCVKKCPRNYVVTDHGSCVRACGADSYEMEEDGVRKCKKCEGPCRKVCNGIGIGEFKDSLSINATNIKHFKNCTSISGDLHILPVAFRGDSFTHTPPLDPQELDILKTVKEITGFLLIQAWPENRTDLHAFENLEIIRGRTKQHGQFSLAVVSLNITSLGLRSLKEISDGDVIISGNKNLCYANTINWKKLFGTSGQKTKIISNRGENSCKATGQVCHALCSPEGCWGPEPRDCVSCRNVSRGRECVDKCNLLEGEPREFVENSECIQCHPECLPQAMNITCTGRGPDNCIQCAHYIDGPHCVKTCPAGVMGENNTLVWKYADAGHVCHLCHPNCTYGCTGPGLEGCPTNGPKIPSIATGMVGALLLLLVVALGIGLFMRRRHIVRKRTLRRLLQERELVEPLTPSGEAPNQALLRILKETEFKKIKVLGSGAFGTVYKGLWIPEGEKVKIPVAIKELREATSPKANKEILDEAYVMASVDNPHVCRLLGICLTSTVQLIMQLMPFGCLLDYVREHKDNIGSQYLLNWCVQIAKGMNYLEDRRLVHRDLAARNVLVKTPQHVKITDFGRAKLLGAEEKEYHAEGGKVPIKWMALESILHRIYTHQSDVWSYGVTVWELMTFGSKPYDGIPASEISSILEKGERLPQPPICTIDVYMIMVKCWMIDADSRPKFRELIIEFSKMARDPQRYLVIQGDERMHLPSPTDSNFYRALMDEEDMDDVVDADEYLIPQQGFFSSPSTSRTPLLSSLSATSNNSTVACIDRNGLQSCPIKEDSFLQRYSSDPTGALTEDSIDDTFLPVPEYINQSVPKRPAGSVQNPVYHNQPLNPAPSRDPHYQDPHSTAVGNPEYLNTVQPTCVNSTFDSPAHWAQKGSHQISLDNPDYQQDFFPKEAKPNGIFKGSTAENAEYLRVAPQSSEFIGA

The next data set relates to NCI-H1975. Kind of data set: Antitumor activity against human NCI-H1975 cells harboring EGFR L858R/T790M mutant xenografted in BALB/c nude mouse assessed as tumor growth inhibition at 30 mg/kg, po for 18 days. Format: functional. The following applies: NCI-H1975, 432 h, time 18 day, read-out: TGI. In short, it runs like this:
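H1975 cells (1 × 10^6 in 0.1 mL PBS) injected subcutaneously into the right flank of female nude mice. At mean tumor volume of about 100 mm3 (roughly 18 days), mice randomized, n = 6 per group, and dosed once daily for 18 days against a vehicle group. Tumor volume (0.5 × L × W²) measured every 2–3 days; tumors weighed at sacrifice. Data given as mean ± SEM.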

A short description of data set [5]: Oral bioavailability in Sprague-Dawley rat at 10 mg/kg and measured after 24 hrs by LC-MS/MS analysis. It is filed as ADME, organism-based. The following applies: in vivo. In short, it runs like this:
(§2)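 Male Sprague–Dawley rats (190–220 g) dosed by oral gavage at 10 mg/kg in 5% DMSO / 95% HP-β-CD aqueous solution (20%); iv reference arm at 1 mg/kg. Blood sampled at 0.25, 0.5, 1, 2, 4, 6, 8 and 24 h, centrifuged (8000 × g, 6 min), and plasma quantified by LC–MS/MS.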

The nature of data set [6]: Half life in Sprague-Dawley rat at 10 mg/kg, po and measured after 24 hrs by LC-MS/MS analysis. It is filed as ADME, organism-based. The following applies: in vivo. In short, it runs like this: as §2
Data set [7] is described as follows: Half life in Sprague-Dawley rat at 1 mg/kg, iv and measured after 24 hrs by LC-MS/MS analysis. It is filed as ADME, organism-based. The following applies: in vivo.
The subject of data set [8] is Epidermal growth factor receptor (Homo sapiens), P00533 [L858R,T790M]. The settings on record: NCI-H1975, dose 10.0 nM, time 2.0 hrs.
Data set [9] addresses ALK tyrosine kinase receptor (Homo sapiens) (UniProt Q9UM73). In words: Inhibition of ALK (unknown origin) at 1000 nM by DiscoverX KINOMEscan assay relative to control; values are per cent of control.
Data set [10] deals with T1, Tyrosine-protein kinase JAK3 (Homo sapiens) (UniProt P52333).
T1 sequence (whole entry): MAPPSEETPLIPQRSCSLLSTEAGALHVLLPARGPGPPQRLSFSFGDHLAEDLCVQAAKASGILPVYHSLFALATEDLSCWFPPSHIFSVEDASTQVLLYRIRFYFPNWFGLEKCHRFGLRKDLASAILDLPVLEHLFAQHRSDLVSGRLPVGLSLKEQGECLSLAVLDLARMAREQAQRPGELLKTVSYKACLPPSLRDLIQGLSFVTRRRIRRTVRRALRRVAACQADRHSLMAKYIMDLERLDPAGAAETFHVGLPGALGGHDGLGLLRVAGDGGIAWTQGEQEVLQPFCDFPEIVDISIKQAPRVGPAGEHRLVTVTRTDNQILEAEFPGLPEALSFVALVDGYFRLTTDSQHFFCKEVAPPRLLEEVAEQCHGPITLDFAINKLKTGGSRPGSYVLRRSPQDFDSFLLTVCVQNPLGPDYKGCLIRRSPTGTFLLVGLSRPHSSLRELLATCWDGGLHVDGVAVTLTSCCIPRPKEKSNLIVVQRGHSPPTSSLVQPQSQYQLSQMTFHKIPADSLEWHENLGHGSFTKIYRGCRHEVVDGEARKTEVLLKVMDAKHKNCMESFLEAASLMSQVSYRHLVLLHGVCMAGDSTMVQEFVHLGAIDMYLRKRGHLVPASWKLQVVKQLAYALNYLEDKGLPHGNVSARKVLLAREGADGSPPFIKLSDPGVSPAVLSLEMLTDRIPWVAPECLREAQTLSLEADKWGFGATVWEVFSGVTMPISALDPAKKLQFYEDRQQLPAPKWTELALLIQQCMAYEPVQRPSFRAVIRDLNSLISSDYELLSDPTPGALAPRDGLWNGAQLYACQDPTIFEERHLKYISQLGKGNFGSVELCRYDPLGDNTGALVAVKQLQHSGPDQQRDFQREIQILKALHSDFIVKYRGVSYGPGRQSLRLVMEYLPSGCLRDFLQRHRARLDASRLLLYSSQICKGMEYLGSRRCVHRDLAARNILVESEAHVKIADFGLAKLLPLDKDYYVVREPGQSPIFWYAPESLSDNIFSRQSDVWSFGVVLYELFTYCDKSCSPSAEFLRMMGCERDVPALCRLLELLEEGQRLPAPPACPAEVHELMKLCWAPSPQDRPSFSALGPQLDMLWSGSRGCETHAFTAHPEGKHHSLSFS
Kind of data set: Inhibition of JAK3 (unknown origin) at 1000 nM by DiscoverX KINOMEscan assay relative to control; values are per cent of control.

The target of data set [11] is Insulin-like growth factor 1 receptor (Homo sapiens) (UniProt P08069). In words: Inhibition of IGF1R (unknown origin) at 1000 nM by DiscoverX KINOMEscan assay relative to control; values are per cent of control.

Epidermal growth factor receptor, sequence (P00533 whole entry): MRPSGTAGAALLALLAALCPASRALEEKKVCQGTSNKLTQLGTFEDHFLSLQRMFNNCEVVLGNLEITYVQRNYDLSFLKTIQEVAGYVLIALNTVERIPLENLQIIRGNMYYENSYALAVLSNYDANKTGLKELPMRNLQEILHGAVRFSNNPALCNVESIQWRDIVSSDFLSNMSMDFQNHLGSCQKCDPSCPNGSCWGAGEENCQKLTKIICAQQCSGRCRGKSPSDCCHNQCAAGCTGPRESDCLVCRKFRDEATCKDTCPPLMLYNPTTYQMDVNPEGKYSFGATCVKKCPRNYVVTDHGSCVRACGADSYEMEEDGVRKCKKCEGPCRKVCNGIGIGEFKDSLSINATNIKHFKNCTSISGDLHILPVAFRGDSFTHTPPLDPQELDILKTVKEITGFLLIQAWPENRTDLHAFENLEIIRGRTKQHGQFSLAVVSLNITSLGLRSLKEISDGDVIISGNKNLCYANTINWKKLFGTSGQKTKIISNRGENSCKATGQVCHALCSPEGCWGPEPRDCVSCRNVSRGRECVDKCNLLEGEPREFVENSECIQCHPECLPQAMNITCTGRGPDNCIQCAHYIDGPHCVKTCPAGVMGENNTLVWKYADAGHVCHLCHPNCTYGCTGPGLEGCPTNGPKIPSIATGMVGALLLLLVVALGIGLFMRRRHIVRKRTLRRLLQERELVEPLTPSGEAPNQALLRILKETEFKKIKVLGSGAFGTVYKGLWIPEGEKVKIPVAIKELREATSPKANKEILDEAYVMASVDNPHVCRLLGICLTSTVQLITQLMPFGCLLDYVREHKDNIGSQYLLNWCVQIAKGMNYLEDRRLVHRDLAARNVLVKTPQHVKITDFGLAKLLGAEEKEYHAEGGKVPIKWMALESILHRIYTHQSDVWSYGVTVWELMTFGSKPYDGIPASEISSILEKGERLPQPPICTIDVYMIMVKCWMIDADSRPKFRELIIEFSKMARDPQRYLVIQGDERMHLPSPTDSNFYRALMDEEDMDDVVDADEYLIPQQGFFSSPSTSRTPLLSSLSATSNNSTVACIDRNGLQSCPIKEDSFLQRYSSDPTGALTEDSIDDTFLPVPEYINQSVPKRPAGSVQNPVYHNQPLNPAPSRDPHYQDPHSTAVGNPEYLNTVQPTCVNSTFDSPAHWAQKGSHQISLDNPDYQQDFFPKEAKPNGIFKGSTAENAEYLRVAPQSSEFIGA
ALK tyrosine kinase receptor (Homo sapiens), sequence (Q9UM73 19-1620 limits assumed): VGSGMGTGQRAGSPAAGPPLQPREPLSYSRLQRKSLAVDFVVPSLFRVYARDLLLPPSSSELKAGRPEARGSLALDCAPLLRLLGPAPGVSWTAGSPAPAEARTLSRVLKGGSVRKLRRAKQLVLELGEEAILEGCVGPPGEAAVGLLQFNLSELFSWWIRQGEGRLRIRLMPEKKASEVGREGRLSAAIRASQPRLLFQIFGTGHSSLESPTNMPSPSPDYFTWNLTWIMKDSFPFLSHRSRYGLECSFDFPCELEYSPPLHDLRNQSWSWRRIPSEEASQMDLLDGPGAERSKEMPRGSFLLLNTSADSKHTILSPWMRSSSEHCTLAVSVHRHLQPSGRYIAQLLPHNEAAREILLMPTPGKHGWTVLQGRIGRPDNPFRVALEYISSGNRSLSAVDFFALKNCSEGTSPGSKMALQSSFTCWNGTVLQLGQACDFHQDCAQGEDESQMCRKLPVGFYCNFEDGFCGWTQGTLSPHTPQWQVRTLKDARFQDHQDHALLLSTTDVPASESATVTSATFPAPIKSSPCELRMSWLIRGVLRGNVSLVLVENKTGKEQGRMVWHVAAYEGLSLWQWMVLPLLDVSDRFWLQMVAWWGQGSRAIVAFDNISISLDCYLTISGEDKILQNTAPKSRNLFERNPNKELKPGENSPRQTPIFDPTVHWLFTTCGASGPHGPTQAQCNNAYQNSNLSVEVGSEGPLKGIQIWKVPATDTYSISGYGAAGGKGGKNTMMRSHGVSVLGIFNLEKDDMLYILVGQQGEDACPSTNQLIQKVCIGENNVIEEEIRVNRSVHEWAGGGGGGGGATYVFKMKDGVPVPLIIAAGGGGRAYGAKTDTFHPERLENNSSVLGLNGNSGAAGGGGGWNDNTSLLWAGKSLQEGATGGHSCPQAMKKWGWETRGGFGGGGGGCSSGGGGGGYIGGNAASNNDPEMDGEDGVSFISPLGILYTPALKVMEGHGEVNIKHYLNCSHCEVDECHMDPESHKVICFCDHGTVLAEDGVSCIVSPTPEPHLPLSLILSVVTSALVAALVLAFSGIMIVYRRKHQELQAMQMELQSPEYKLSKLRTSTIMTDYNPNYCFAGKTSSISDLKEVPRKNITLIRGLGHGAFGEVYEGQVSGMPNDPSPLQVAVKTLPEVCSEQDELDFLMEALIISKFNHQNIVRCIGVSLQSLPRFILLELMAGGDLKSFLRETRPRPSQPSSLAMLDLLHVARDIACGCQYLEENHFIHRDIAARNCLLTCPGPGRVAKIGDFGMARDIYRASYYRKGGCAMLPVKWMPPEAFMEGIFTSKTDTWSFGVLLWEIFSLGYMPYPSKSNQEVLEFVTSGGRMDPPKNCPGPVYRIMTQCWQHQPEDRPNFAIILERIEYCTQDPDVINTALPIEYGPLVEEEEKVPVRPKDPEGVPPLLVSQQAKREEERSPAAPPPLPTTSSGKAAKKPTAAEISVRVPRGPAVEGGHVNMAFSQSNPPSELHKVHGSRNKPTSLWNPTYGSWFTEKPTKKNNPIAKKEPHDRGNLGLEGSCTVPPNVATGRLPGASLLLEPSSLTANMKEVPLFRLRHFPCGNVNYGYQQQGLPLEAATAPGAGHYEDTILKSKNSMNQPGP

Turning to `C=CC(=O)Nc1cc(Nc2ncc(Br)c(Nc3ccc4ccn(C)c4c3)n2)c(OC)cc1N1CCN(C)CC1`, the inhibition entry in [1] is “inactive”. The IC50 with A-431 was found to be 1690 nM. Further, the Activity result in [2] and in [3] was “Non-Toxic” each time. The inhibition entry in [4] and in data set [8] was “Active” each time. Besides, the inhibition in vivo at 30 mg/kg with NCI-H1975 worked out at 86%. Besides, the F in data set [5] was 52.3%. In addition, the figures for the half-life in [6] and in data set [7] were 195 min and 208 min, respectively. The residual activity in data set [9] was below 10%; in data set [10], below 1%; in data set [11] it was above 35%.
